Measured values: ChEMBL document CHEMBL4480385, “Design, synthesis and molecular docking studies of novel N-arylsulfonyl-benzimidazoles with anti Trypanosoma cruzi activity” (Eur J Med Chem, 2019)

Experiments:
[1] = Inhibition of Trypanosoma cruzi apoenzyme form of PFK
[2] = Inhibition of Trypanosoma cruzi holoenzyme form of PFK
[3] = Selectivity index, ratio of IC50 for African green monkey Vero cells to IC50 for Trypanosoma cruzi IRHOD/CO/2008/SN3 epimastigotes; assay type: toxicity; conditions: read-out: Ratio IC50
[4] = tested on: Trypanosoma cruzi; assay: Anti-trypanosomal activity against Trypanosoma cruzi IRHOD/CO/2008/SN3 epimastigotes after 72 hrs by Neubauer hemocytometric method; assay type: functional, organism-based; conditions: IRHOD/CO/2008/SN3, 72 h
[5] = tested on: Vero; assay: Cytotoxicity against African green monkey Vero cells after 72 hrs by propidium iodide/fluorescein diacetate staining based flow cytometry; assay type: cell-based; conditions: Chlorocebus sabaeus
[6] = tested on: Trypanosoma cruzi; assay: Inhibition of PFK in Trypanosoma cruzi IRHOD/CO/2008/SN3 epimastigotes assessed as change in succinate excretion at IC25 after 96 hrs by 1H NMR analysis relative to control; parameters: scale not given: the % may be the effect or the level left
In short: (§1)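 SN3 epimastigotes (starting at 5 × 10⁵ cells/mL) were incubated with compound for 96 h at 28 °C, alongside drug-free control cultures. Cells were pelleted at 400 g for 10 min. Excreted end products in the supernatant were identified and quantified by ¹H NMR against a DSS reference signal, and compared with the controls.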

[7] = tested on: Trypanosoma cruzi; assay: Inhibition of PFK in Trypanosoma cruzi IRHOD/CO/2008/SN3 epimastigotes assessed as change in pyruvate excretion at IC25 after 96 hrs by 1H NMR analysis relative to control; parameters: scale not given: the % may be the effect or the level left; in short: as §1
[8] = tested on: Trypanosoma cruzi; assay: Inhibition of PFK in Trypanosoma cruzi IRHOD/CO/2008/SN3 epimastigotes assessed as change in D-lactate excretion at IC25 after 96 hrs by 1H NMR analysis relative to control; parameters: scale not given: the % may be the effect or the level left; in short: as §1
[9] = tested on: Trypanosoma cruzi; assay: Inhibition of PFK in Trypanosoma cruzi IRHOD/CO/2008/SN3 epimastigotes assessed as change in acetate excretion at IC25 after 96 hrs by 1H NMR analysis relative to control; parameters: scale not given: the % may be the effect or the level left; in short: as §1
[10] = Selectivity index, ratio of IC50 for African green monkey Vero cells to IC50 for Trypanosoma cruzi IRHOD/CO/2008/SN3 amastigotes infected in African green monkey Vero cells; assay type: toxicity; conditions: read-out: Ratio IC50
[11] = tested on: Trypanosoma cruzi; assay: Inhibition of PFK in Trypanosoma cruzi IRHOD/CO/2008/SN3 epimastigotes assessed as change in L-alanine excretion at IC25 after 96 hrs by 1H NMR analysis relative to control; parameters: scale not given: the % may be the effect or the level left; in short: as §1
[12] = tested on: Trypanosoma cruzi; assay: Anti-trypanosomal activity against Trypanosoma cruzi IRHOD/CO/2008/SN3 amastigotes infected in African green monkey Vero cells after 72 hrs by Giemsa-staining based microscopic analysis; assay type: functional, organism-based; conditions: IRHOD/CO/2008/SN3, Vero
[13] = tested on: Trypanosoma cruzi; assay: Potency index, ratio benznidazole IC50 to test compound IC50 for anti-trypanosomal activity against Trypanosoma cruzi IRHOD/CO/2008/SN3 epimastigotes; assay type: functional
In short: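 Epimastigotes of the SN3 strain were grown in TLM with 10% inactivated FBS at 28 °C in air. Compounds or benznidazole, dissolved in PEG:EtOH (7:3), were added at final levels of 1, 10, 25 and 50 and left for 72 h. Parasites were counted by haemocytometer. IC50 for 50% growth inhibition was fitted by PROBIT, and values are the mean of three experiments.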

[14] = tested on: Trypanosoma cruzi; assay: Potency index, ratio benznidazole IC50 to test compound IC50 for anti-trypanosomal activity against Trypanosoma cruzi IRHOD/CO/2008/SN3 amastigotes infected in African green monkey Vero cells; assay type: functional
In short: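 Vero cells were grown in RPMI with 10% inactivated FBS at 37 °C in 5% CO2. They were seeded at 1 × 10⁴ cells/well on coverslips, cultured for 2 days, then infected with metacyclic T. cruzi at 10:1 for 24 h and washed. Compounds at 1, 10, 25 and 50 were added for 72 h. Amastigotes in methanol-fixed, Giemsa-stained preparations were counted against untreated cultures.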

Cc1cc(NS(=O)(=O)c2ccc(NC(=O)Cc3ccc(Cl)c(F)c3)cc2)no1
pIC50 [1]: 2.81 | pIC50 [2]: 2.81

Cc1ccc(S(=O)(=O)n2cnc3ccccc32)cc1
selectivity ratio [3]: 4.5 | IC50 [4]: 23.8 µM | IC50 [5]: 108 µM | pIC50 [1]: 4.38

O=C(Cc1ccc(Cl)c(Cl)c1)Nc1ccc(S(=O)(=O)Nc2nncs2)cc1
pIC50 [1]: 1.72 | pIC50 [2]: 1.72

O=C(Cc1ccc(F)c(Cl)c1)Nc1ccc(S(=O)(=O)Nc2nccs2)cc1
pIC50 [1]: 2.07 | pIC50 [2]: 2.07

Cc1cc(NS(=O)(=O)c2ccc(NC(=O)Cc3ccc(Cl)c(Cl)c3)cc2)n(C)n1
pIC50 [1]: 3.06 | pIC50 [2]: 2.96

Cc1cc(NS(=O)(=O)c2ccc(NC(=O)Cc3cccc(Cl)c3)cc2)no1
pIC50 [1]: 3.46 | pIC50 [2]: 3.46

O=C(Cc1ccc(Cl)c(Cl)c1)Nc1ccc(S(=O)(=O)Nc2ccccc2)cc1
pIC50 [1]: 4.21 | pIC50 [2]: 4.21

O=S(=O)(c1ccccc1)n1cnc2ccccc21
Activity [6]: -16% | selectivity ratio [3]: 196 | Activity [7]: -13.4% | IC50 [4]: 9 µM | Activity [8]: 16.4% | Activity [9]: 3.31% | IC50 [5]: 1770 µM | selectivity ratio [10]: 47.3 | pIC50 [1]: 3.95 | Activity [11]: -3.24% | IC50 [12]: 37.3 µM

O=C(Cc1ccc(Cl)c(Cl)c1)Nc1ccc(S(=O)(=O)Nc2nccs2)cc1
pIC50 [1]: 1.61 | pIC50 [2]: 1.61

O=[N+]([O-])c1ccccc1S(=O)(=O)n1cnc2ccccc21
selectivity ratio [3]: 22 | IC50 [4]: 5.5 µM | IC50 [5]: 120 µM | pIC50 [1]: 3.74 | Ratio IC50 [13]: 3 - 5

Cc1cc(C)c(C)c(S(=O)(=O)n2cnc3ccccc32)c1C
Activity [6]: -7.22% | selectivity ratio [3]: 91.7 | Activity [7]: 10.9% | IC50 [4]: 2.2 µM | Activity [8]: 26.4% | Activity [9]: 12% | IC50 [5]: 205 µM | selectivity ratio [10]: 10.8 | pIC50 [1]: 3.34 | Activity [11]: 10.4% | IC50 [12]: 19 µM | Ratio IC50 [13]: 3 - 5

Cc1cc(N(C)S(=O)(=O)c2ccc(NC(=O)Cc3ccc(Cl)c(Cl)c3)cc2)no1
pIC50 [1]: 3.41 | pIC50 [2]: 3.41

Cc1cc(NS(=O)(=O)Cc2ccc(NC(=O)Cc3ccc(Cl)c(Cl)c3)cc2)no1
pIC50 [1]: 3.66 | pIC50 [2]: 3.66

O=S(=O)(c1ccc(Cl)cc1)n1cnc2ccccc21
selectivity ratio [3]: 7.3 | IC50 [4]: 16.8 µM | IC50 [5]: 122 µM | pIC50 [1]: 4.23

Cc1cc(NS(=O)(=O)c2ccc(NC(=O)Cc3ccc(Cl)cc3)cc2)no1
pIC50 [1]: 3.21 | pIC50 [2]: 3.11

O=[N+]([O-])c1ccc(S(=O)(=O)n2cnc3ccccc32)cc1
selectivity ratio [3]: 135 | IC50 [4]: 2.6 µM | IC50 [5]: 347 µM | pIC50 [1]: 3.41 | Ratio IC50 [13]: 3 - 5

Cc1cc(NS(=O)(=O)c2ccc(NC(=O)Cc3ccc(Cl)c(Cl)c3)cc2)no1
pIC50 [1]: 2.36 | pIC50 [2]: 2.36

CC(=O)c1ccc(S(=O)(=O)n2cnc3ccccc32)cc1
selectivity ratio [3]: 24.5 | IC50 [4]: 26.8 µM | IC50 [5]: 656 µM | pIC50 [1]: 4.43

Cc1cc(NS(=O)(=O)c2ccc(NC(=O)Cc3ccc4ccccc4c3)cc2)no1
pIC50 [1]: 3.31 | pIC50 [2]: 3.26

Cc1cc(NS(=O)(=O)c2ccc(NCCc3ccc(Cl)c(Cl)c3)cc2)no1
pIC50 [1]: 4.21 | pIC50 [2]: 4.21

CC(=O)Nc1ccc(S(=O)(=O)n2cnc3ccccc32)cc1
Activity [6]: 28.3% | selectivity ratio [3]: 65.4 | Activity [7]: 2.38% | IC50 [4]: 7.2 µM | Activity [8]: 25.5% | Activity [9]: 12.3% | IC50 [5]: 468 µM | selectivity ratio [10]: 45.9 | Ratio IC50 [14]: 2 | pIC50 [1]: 3.86 | Activity [11]: 6.8% | IC50 [12]: 10.1 µM

Cc1cc(NS(=O)(=O)c2ccc(NC(=O)Cc3ccc(C)c(C)c3)cc2)no1
pIC50 [1]: 3.81 | pIC50 [2]: 3.81

Cc1cc(NS(=O)(=O)c2ccc(NC(=O)Cc3ccccc3)cc2)no1
pIC50 [1]: 4.31 | pIC50 [2]: 4.31

CN(C)c1cccc(NS(=O)(=O)c2ccc(NC(=O)Cc3ccc(Cl)c(Cl)c3)cc2)c1
pIC50 [1]: 4.11 | pIC50 [2]: 4.11

O=S(=O)(c1ccc(Br)cc1)n1cnc2ccccc21
selectivity ratio [3]: 50.5 | IC50 [4]: 23.5 µM | IC50 [5]: 1190 µM | selectivity ratio [10]: 33.3 | pIC50 [1]: 4.37 | IC50 [12]: 35.7 µM

Cc1cc(NS(=O)(=O)c2ccc(NC(=O)Cc3ccc(Cl)c(C(F)(F)F)c3)cc2)no1
pIC50 [1]: 2.96 | pIC50 [2]: 2.86

O=C(Cc1ccc(F)c(Cl)c1)Nc1ccc(S(=O)(=O)Nc2nncs2)cc1
pIC50 [1]: 2.23 | pIC50 [2]: 2.23

COc1ccc(CC(=O)Nc2ccc(S(=O)(=O)Nc3cc(C)on3)cc2)cc1C
pIC50 [1]: 4.31 | pIC50 [2]: 4.31

Cc1cc(NS(=O)(=O)c2ccc(N(C)C(=O)Cc3ccc(Cl)c(Cl)c3)cc2)no1
pIC50 [1]: 3.16 | pIC50 [2]: 3.06

O=C(Cc1ccc(Cl)c(Cl)c1)Nc1ccc(S(=O)(=O)Nc2cccc(O)c2)cc1
pIC50 [1]: 3.26 | pIC50 [2]: 3.16

Cc1cc(NS(=O)(=O)c2cccc(NC(=O)Cc3ccc(Cl)c(Cl)c3)c2)no1
pIC50 [1]: 4.21 | pIC50 [2]: 4.21

Cc1cc(NS(=O)(=O)c2ccc(NC(=O)c3ccc(Cl)c(Cl)c3)cc2)no1
pIC50 [1]: 4.31 | pIC50 [2]: 4.31

O=S(=O)(c1ccc(C(F)(F)F)cc1)n1cnc2ccccc21
Activity [6]: -7.22% | selectivity ratio [3]: 74.8 | Activity [7]: 10.6% | IC50 [4]: 6.2 µM | Activity [8]: 25.8% | Activity [9]: 11.8% | IC50 [5]: 460 µM | selectivity ratio [10]: 19.2 | pIC50 [1]: 3.79 | Activity [11]: 9.92% | IC50 [12]: 24 µM

Cc1cc(NS(=O)(=O)c2ccc(C(=O)NCc3ccc(Cl)c(Cl)c3)cc2)no1
pIC50 [1]: 3.51 | pIC50 [2]: 3.51

Cc1cc(NS(=O)(=O)c2ccc(NC(=O)C(C)(C)c3ccc(Cl)c(Cl)c3)cc2)no1
pIC50 [1]: 4.56 | pIC50 [2]: 4.56

Cc1cc(NS(=O)(=O)c2ccc(NC(=O)Cc3ccc(C)c(F)c3)cc2)no1
pIC50 [1]: 3.81 | pIC50 [2]: 3.81

Cc1cc(NS(=O)(=O)c2ccc(NC(=O)Cc3ccc(Cl)cc3Cl)cc2)no1
pIC50 [1]: 4.21 | pIC50 [2]: 4.21

O=C(Cc1ccc(Cl)c(Cl)c1)Nc1ccc(S(=O)(=O)Nc2ccon2)cc1
pIC50 [1]: 2.11 | pIC50 [2]: 2.11

O=C(Cc1ccc(Cl)c(Cl)c1)Nc1ccc(S(=O)(=O)Nc2cc[nH]n2)cc1
pIC50 [1]: 2.86 | pIC50 [2]: 2.86

O=S(=O)(c1cccc(C(F)(F)F)c1)n1cnc2ccccc21
selectivity ratio [3]: 4.3 | IC50 [4]: 13.9 µM | IC50 [5]: 59.8 µM | pIC50 [1]: 4.14

Cc1cc(NS(=O)(=O)c2ccc(NC(=O)Cc3ccc(F)c(Cl)c3)cc2)no1
pIC50 [1]: 2.66 | pIC50 [2]: 2.66

O=[N+]([O-])c1cccc(S(=O)(=O)n2cnc3ccccc32)c1
Activity [6]: -33.2% | selectivity ratio [3]: 141 | Activity [7]: -30.2% | IC50 [4]: 4.6 µM | Activity [8]: -3.97% | Activity [9]: -16.6% | IC50 [5]: 648 µM | selectivity ratio [10]: 40.6 | pIC50 [1]: 3.66 | Activity [11]: -22.7% | IC50 [12]: 15.9 µM | Ratio IC50 [13]: 3 - 5

CC(C)(C)c1ccc(S(=O)(=O)n2cnc3ccccc32)cc1
selectivity ratio [3]: 22.5 | IC50 [4]: 3 µM | IC50 [5]: 68.5 µM | pIC50 [1]: 3.48 | Ratio IC50 [13]: 3 - 5

Cc1cc(NS(=O)(=O)C2CCN(C(=O)Cc3ccc(Cl)c(Cl)c3)CC2)no1
pIC50 [1]: 4.16 | pIC50 [2]: 4.16

Cc1cc(NS(=O)(=O)c2ccc(NC(=O)CCc3ccc(Cl)c(Cl)c3)cc2)no1
pIC50 [1]: 4.06 | pIC50 [2]: 4.06
